# Test results from ChEMBL document CHEMBL1687824, “Overexpression of patA and patB, which encode ABC transporters, is associated with fluoroquinolone resistance in clinical isolates of Streptococcus pneumoniae” (2011).
# Legend:
# Streptococcus pneumoniae [1] = assay: Antibacterial activity against fluoroquinolone, dye-resistant Streptococcus pneumoniae by standardized agar doubling dilution method; assay type: functional
# In short: (§1)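 MIC by agar doubling dilution following BSAC guidelines. Strains grown in brain heart infusion broth 24 h at 37°C in 5% CO2. Where an efflux pump inhibitor applies, MIC redetermined with reserpine at 20 μg/ml or sodium orthovanadate at 50 μM. Synergy taken as a fall in MIC of ≥2 dilutions with inhibitor present. Dye resistance defined relative to R6 (both dyes ≥2 dilutions higher).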
# Streptococcus pneumoniae [2] = assay: Antibacterial activity against fluoroquinolone-resistant Streptococcus pneumoniae by standardized agar doubling dilution method; assay type: functional; in short: as §1
# Streptococcus pneumoniae [3] = assay: Antibacterial activity against fluoroquinolone-resistant Streptococcus pneumoniae by standardized agar doubling dilution method in presence of 20 ug/ml reserpine efflux pump inhibitor; assay type: functional; in short: as §1
# Streptococcus pneumoniae [4] = assay: Antibacterial activity against fluoroquinolone-resistant Streptococcus pneumoniae by standardized agar doubling dilution method in presence of 50 uM sodium orthovanadate efflux pump inhibitor; assay type: functional; in short: as §1
# Streptococcus pneumoniae [5] = assay: Antibacterial activity against dye-resistant Streptococcus pneumoniae by standardized agar doubling dilution method; assay type: functional; in short: as §1
# Streptococcus pneumoniae [6] = assay: Antibacterial activity against fluoroquinolone, dye-susceptible Streptococcus pneumoniae by standardized agar doubling dilution method; assay type: functional; in short: as §1
# Streptococcus pneumoniae [7] = assay: Antibacterial activity against fluoroquinolone, dye-susceptible Streptococcus pneumoniae by standardized agar doubling dilution method in presence of 50 uM sodium orthovanadate efflux pump inhibitor; assay type: functional; in short: as §1
# Streptococcus pneumoniae [8] = assay: Antibacterial activity against fluoroquinolone, dye-resistant Streptococcus pneumoniae M45 overexpressing patA, patB by standardized agar doubling dilution method; assay type: functional; in short: as §1
# Streptococcus pneumoniae [9] = assay: Antibacterial activity against Streptococcus pneumoniae M50A overexpressing patA, patB and inactivated patA with single mutation by standardized agar doubling dilution method; assay type: functional
# In short: (§2)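 MICs were determined by agar doubling dilution following BSAC guidelines, with no efflux inhibitor. Strains were grown in brain heart infusion broth for 24 h at 37°C in 5% CO2. Species identity was confirmed by Gram stain, optochin sensitivity and capsule test. Control strain R6 was tested alongside.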
# Streptococcus pneumoniae [10] = assay: Antibacterial activity against Streptococcus pneumoniae M86B overexpressing patA, patB and inactivated patB with single mutation by standardized agar doubling dilution method; assay type: functional; in short: as §2
# Streptococcus pneumoniae [11] = assay: Antibacterial activity against Streptococcus pneumoniae M318 overexpressing patA, patB and inactivated patA with single mutation by standardized agar doubling dilution method; assay type: functional; in short: as §2
# Streptococcus pneumoniae [12] = assay: Antibacterial activity against Streptococcus pneumoniae M314 overexpressing patA, patB and inactivated patA with single mutation by standardized agar doubling dilution method; assay type: functional
# In short: (§3)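 MICs determined by BSAC standardized agar doubling dilution. Strains were grown in brain heart infusion broth for 24 h at 37°C in 5% CO2. Inhibitor arms had reserpine at 20 μg/ml or sodium orthovanadate at 50 μM in the agar. Mutants were made by transforming magellan2 insertion amplimers into clinical isolates and selecting on spectinomycin 100 mg/liter, with a no-DNA spontaneous-mutation control.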
# Streptococcus pneumoniae [13] = assay: Antibacterial activity against Streptococcus pneumoniae M307 overexpressing patA, patB and inactivated patB with single mutation by standardized agar doubling dilution method; assay type: functional; in short: as §3
# Streptococcus pneumoniae [14] = assay: Antibacterial activity against fluoroquinolone-resistant Streptococcus pneumoniae M100 FQ-R overexpressing patA, patB by standardized agar doubling dilution method; assay type: functional
# In short: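 MIC by agar doubling dilution per BSAC guidelines; strains pregrown in brain heart infusion broth 24 h, 37°C, 5% CO2. MICs measured alone and with efflux pump inhibitors reserpine (20 μg/ml) or sodium orthovanadate (50 μM); synergy defined as ≥2-dilution MIC reduction in presence of inhibitor.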
# Streptococcus pneumoniae [15] = assay: Antibacterial activity against Streptococcus pneumoniae M55B overexpressing patA, patB and inactivated patB with single mutation by standardized agar doubling dilution method; assay type: functional; in short: as §2
# Streptococcus pneumoniae [16] = assay: Antibacterial activity against Streptococcus pneumoniae M45B overexpressing patA, patB and inactivated patB with single mutation by standardized agar doubling dilution method in presence of 20 ug/ml reserpine efflux pump inhibitor; assay type: functional
# In short: (§4)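 MICs were determined by BSAC agar doubling dilution in the presence of reserpine at 20 μg/ml. Strains were grown in BHI broth for 24 h at 37°C in 5% CO2, with R6 as control. Synergy was defined as an MIC drop of ≥2 dilutions with the inhibitor.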
# Streptococcus pneumoniae [17] = assay: Antibacterial activity against Streptococcus pneumoniae M50A overexpressing patA, patB and inactivated patA with single mutation by standardized agar doubling dilution method in presence of 20 ug/ml reserpine efflux pump inhibitor; assay type: functional; in short: as §4
# Streptococcus pneumoniae [18] = assay: Antibacterial activity against Streptococcus pneumoniae M50B overexpressing patA, patB and inactivated patB with single mutation by standardized agar doubling dilution method in presence of 20 ug/ml reserpine efflux pump inhibitor; assay type: functional; in short: as §4
# Streptococcus pneumoniae [19] = assay: Antibacterial activity against Streptococcus pneumoniae M301 overexpressing patA, patB and inactivated patA with single mutation by standardized agar doubling dilution method in presence of 20 ug/ml reserpine efflux pump inhibitor; assay type: functional; in short: as §3
# Streptococcus pneumoniae [20] = assay: Antibacterial activity against Streptococcus pneumoniae M316 overexpressing patA, patB and inactivated patA with single mutation by standardized agar doubling dilution method in presence of 20 ug/ml reserpine efflux pump inhibitor; assay type: functional; in short: as §4
# Streptococcus pneumoniae [21] = assay: Antibacterial activity against Streptococcus pneumoniae M319 overexpressing patA, patB and inactivated patB with single mutation by standardized agar doubling dilution method in presence of 20 ug/ml reserpine efflux pump inhibitor; assay type: functional; in short: as §4
# Streptococcus pneumoniae [22] = assay: Antibacterial activity against Streptococcus pneumoniae M308 overexpressing patA, patB and inactivated patB with single mutation by standardized agar doubling dilution method in presence of 20 ug/ml reserpine efflux pump inhibitor; assay type: functional; in short: as §3
# Streptococcus pneumoniae [23] = assay: Antibacterial activity against fluoroquinolone, dye-resistant Streptococcus pneumoniae M45 overexpressing patA, patB by standardized agar doubling dilution method in presence of 50 uM sodium orthovanadate efflux pump inhibitor; assay type: functional; in short: as §1
# Streptococcus pneumoniae [24] = assay: Antibacterial activity against Streptococcus pneumoniae M50A overexpressing patA, patB and inactivated patA with single mutation by standardized agar doubling dilution method in presence of 50 uM sodium orthovanadate efflux pump inhibitor; assay type: functional
# In short: (§5)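 MICs were determined by BSAC agar doubling dilution in the presence of sodium orthovanadate at 50 μM. Cultures were grown in BHI broth for 24 h at 37°C in 5% CO2, with R6 as control. Synergy was defined as an MIC reduction of ≥2 dilutions with the inhibitor present.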
# Streptococcus pneumoniae [25] = assay: Antibacterial activity against Streptococcus pneumoniae M305 overexpressing patA, patB and inactivated patB with single mutation by standardized agar doubling dilution method in presence of 50 uM sodium orthovanadate efflux pump inhibitor; assay type: functional; in short: as §3
# Streptococcus pneumoniae [26] = assay: Antibacterial activity against Streptococcus pneumoniae M319 overexpressing patA, patB and inactivated patB with single mutation by standardized agar doubling dilution method in presence of 50 uM sodium orthovanadate efflux pump inhibitor; assay type: functional; in short: as §5
# Streptococcus pneumoniae [27] = assay: Antibacterial activity against Streptococcus pneumoniae M55B overexpressing patA, patB and inactivated patB with single mutation by standardized agar doubling dilution method in presence of 50 uM sodium orthovanadate efflux pump inhibitor; assay type: functional; in short: as §5
# Streptococcus pneumoniae [28] = assay: Antibacterial activity against wild-type Streptococcus pneumoniae R6 by standardized agar doubling dilution method in presence of 50 uM sodium orthovanadate efflux pump inhibitor
# Streptococcus pneumoniae [29] = assay: Antibacterial activity against Streptococcus pneumoniae M298 overexpressing patA, patB and inactivated patA with single mutation by standardized agar doubling dilution method in presence of 20 ug/ml reserpine efflux pump inhibitor
Compound,MIC90 (Streptococcus pneumoniae [1]),MIC90 (Streptococcus pneumoniae [2]),MIC90 (Streptococcus pneumoniae [3]),MIC90 (Streptococcus pneumoniae [4]),MIC (Streptococcus pneumoniae [5]),MIC90 (Streptococcus pneumoniae [5]),MIC90 (Streptococcus pneumoniae [6]),MIC90 (Streptococcus pneumoniae [7]),MIC (Streptococcus pneumoniae [8]),MIC (Streptococcus pneumoniae [9]),MIC (Streptococcus pneumoniae [10]),MIC (Streptococcus pneumoniae [11]),MIC (Streptococcus pneumoniae [12]),MIC (Streptococcus pneumoniae [13]),MIC (Streptococcus pneumoniae [14]),MIC (Streptococcus pneumoniae [15]),MIC (Streptococcus pneumoniae [16]),MIC (Streptococcus pneumoniae [17]),MIC (Streptococcus pneumoniae [18]),MIC (Streptococcus pneumoniae [19]),further results
O=C(O)c1cn(C2CC2)c2cc(N3CCNCC3)c(F)cc2c1=O [CIPROFLOXACIN],16 µg/mL,8 µg/mL,4 µg/mL,2 µg/mL,0.25 µg/mL,0.25 µg/mL,0.25 µg/mL,0.5 µg/mL,4 µg/mL,4 µg/mL,1 µg/mL,16 µg/mL,8 µg/mL,8 µg/mL,8 µg/mL,2 µg/mL,1 µg/mL,4 µg/mL,4 µg/mL,8 µg/mL,MIC (Streptococcus pneumoniae [6]): 0.25 µg/mL; MIC (Streptococcus pneumoniae [20]): 8 µg/mL; MIC (Streptococcus pneumoniae [21]): 16 µg/mL; MIC (Streptococcus pneumoniae [22]): 1 µg/mL; MIC (Streptococcus pneumoniae [23]): 1 µg/mL; MIC (Streptococcus pneumoniae [24]): 4 µg/mL; MIC (Streptococcus pneumoniae [25]): 8 µg/mL; MIC (Streptococcus pneumoniae [26]): 16 µg/mL; MIC (Streptococcus pneumoniae [27]): 2 µg/mL; MIC (Streptococcus pneumoniae [28]): 0.25 µg/mL; MIC (Streptococcus pneumoniae [29]): 8 µg/mL
CC[n+]1c(-c2ccccc2)c2cc(N)ccc2c2ccc(N)cc21.[Br-] [HOMIDIUM BROMIDE],8 µg/mL,2 µg/mL,0.5 µg/mL,0.5 µg/mL,16 µg/mL,16 µg/mL,2 µg/mL,0.25 µg/mL,4 µg/mL,0.5 µg/mL,0.5 µg/mL,0.5 µg/mL,0.5 µg/mL,2 µg/mL,4 µg/mL,0.5 µg/mL,0.5 µg/mL,0.5 µg/mL,0.5 µg/mL,0.5 µg/mL,MIC (Streptococcus pneumoniae [20]): 0.5 µg/mL; MIC (Streptococcus pneumoniae [21]): 0.5 µg/mL; MIC (Streptococcus pneumoniae [22]): 0.25 µg/mL; MIC (Streptococcus pneumoniae [23]): 1 µg/mL; MIC (Streptococcus pneumoniae [24]): 0.5 µg/mL; MIC (Streptococcus pneumoniae [25]): 0.25 µg/mL; MIC (Streptococcus pneumoniae [26]): 0.5 µg/mL; MIC (Streptococcus pneumoniae [27]): 0.5 µg/mL; MIC (Streptococcus pneumoniae [28]): 0.12 µg/mL; MIC (Streptococcus pneumoniae [29]): 0.5 µg/mL
